High-throughput results as filed in PubChem.
FN deposition inh: fibronectin deposition inhibition; AH1F fibroblasts, Alexa488-fibronectin deposition fluorescence, overnight; inhibition, % at 12.6 µM; actives 0.086% (n = 350,000); AID 743247;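 active means mean inhibition across replicates of 30% or more, regardless of how many single replicates reach that level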;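 further: positive control wells lacked labelled fibronectin entirely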
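Material: AH1F fibroblasts assembling fluorescent fibronectin matrix; amount: 10000 AH1F cells/well; medium: DMEM, 2% serum; reagent: Alexa488-fibronectin, 24 nM final in well; dosing: single compound dose, delivered by pin transfer; incubation: 1 h adhesion, overnight exposure; detection: fluorescence after three HBSS washes, excitation 485 nm, emission 525 nm; measure: fibronectin deposition inhibition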
A3G deaminase: inhibitors of human APOBEC3G DNA deaminase | AID 493012 | Q9HC16 | recombinant A3G, ssDNA deamination FAM/TAMRA fluorescence | inhibition, % at 20 µM | actives 0.28% (n = 330,000);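 active means inhibition of at least 40% at 20 µM, with no more than 30% in the related APOBEC3A deaminase screen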;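 further: plate controls were DMSO wells with A3G for no effect and wells lacking A3G enzyme for full effect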
ABHD5-PLIN5 inh: blocks binding of human ABHD5 to perilipin-5. Q00G26+Q8WTS1. actives 0.78% (n = 360,000). Split G. princeps luciferase complementation, luminescence, 4 h. inhibition, % at 4 µM;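 active means inhibition above the mean inhibition across every tested compound plus 3 SD, cut at about 22% in these data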;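 further: 0% = DMSO only wells and the 100% control is not disclosed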
A3A deaminase: blocks human APOBEC3A ssDNA deamination. P31941. recombinant A3A, FAM/TAMRA ssDNA deamination fluorescence. inhibition, % at 20 µM. actives 0.41% (n = 330,000). AID 493011;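 active means at least 40% inhibition at 20 µM here, with at most 30% in a related deaminase screen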;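 further: plate controls were A3A with DMSO for no effect and wells lacking A3A enzyme for full effect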
* = called active by the depositor; · = no result shown. A selection: hits, their analogues and other compounds. The true share with any hit is near 1.2%.

SMILES	FN deposition inh	A3G deaminase	ABHD5-PLIN5 inh	A3A deaminase
CCOC(=O)c1c(NC(C)=O)sc2c1CCC(C=NCCCN(CC)CC)=C2Sc1ccccc1	·	-10	48*	-6
COc1ccc(/C=N\NC(=O)c2cc(O)c(O)c(O)c2)cc1CN1CCN(c2ccc(F)cc2)CC1	2	·	22*	·
Cc1cccc(C)c1NC(=O)C1c2cccc[n+]2CC(=O)N1Cc1ccc2c(c1)OCO2 (configuration not stated)	-4	3	14	14
CCCCn1c(SCC(=O)Nc2sc3c(c2C(N)=O)CCC3)nnc1-c1ccccc1	·	-4	22*	-2
Oc1cc(O)c(CN2CCOCC2)cc1CN1CCOCC1	·	·	22*	·
CC(=O)Nc1ccc(NC(C)=O)s1	-7	-5	-3	-4
CC(C)NC(=O)N[C@@H]1C=C[C@@H](CC(=O)NCCCN(C)C)O[C@@H]1CO	10	·	·	·
Cc1ccc(NC(=O)CN(C)C(=O)Cn2ncc(Cl)c(Cl)c2=O)cc1	36*	·	7	·
COc1ccc(Nc2cc(C)nc(NCc3ccccc3)n2)cc1	12	-2	22*	1
O=C(C[C@@H]1C[C@@H]2c3cc(NC(=O)C4CCC4)ccc3O[C@@H]2[C@H](CO)O1)NCc1cc(F)ccc1F	8	·	·	·
C[C@@H]1CC=CCCNC(=O)[C@@H](C)N(C)C(=O)c2ccccc2O1 (mixture of isomers)	5	·	·	·
CCN1CCN(c2ccc(NC(=O)c3ccccc3F)cc2Cl)CC1	-21	-6	-8	10
C[C@H]1CN(C)C(=O)c2cc(N(C)C)ccc2O[C@@H]1CN(C)C(=O)OC(C)(C)C	-12	·	·	·
C[C@H](O)C#Cc1cnc2c(c1)C(=O)N([C@H](C)CO)C[C@H](C)[C@H](CN(C)Cc1cccc(F)c1)O2	1	·	·	·
O=C(C#Cc1cccc([N+](=O)[O-])c1)c1ccccc1	·	1	30*	6
CN(C)c1ccc(CC2C(=O)Nc3ccccc32)cc1 (configuration not stated)	-3	45*	-1	-5
Cc1ccc(-n2c(N)c(C(=O)N3CCOCC3)sc2=S)cc1	-1	40	-2	8
Cc1ccc(-c2nc3ncccc3o2)cc1NC(=O)c1ccco1	32*	-3	-3	0
C[C@@H]1CN(C)C(=O)c2cccc(N(C)C)c2O[C@H]1CN(C)C	-7	·	·	·
CC(=O)N(C)C[C@@H]1Oc2ccc(N(C)C)cc2CC(=O)N(C)C[C@H]1C	-5	·	·	·
CC(C)NC(=O)Nc1ccc2c(c1)CC(=O)N([C@@H](C)CO)C[C@@H](C)[C@H](CN(C)C)O2	6	·	·	·
CCOc1cccc2sc(N(CCCN(C)C)C(=O)c3ccc(S(=O)(=O)N(CC)Cc4ccccc4)cc3)nc12	19	3	23*	-1
COc1ccc(S(=O)(=O)Nc2ccc3c(c2)C(=O)N([C@H](C)CO)C[C@H](C)[C@@H](CN(C)S(=O)(=O)c2ccc(OC)cc2)OCCCC[C@H](C)O3)cc1	1	·	·	·
CCNC(=O)C[C@H]1CC[C@@H]2[C@H](COc3ccc(NC(=O)c4cccc(C(F)(F)F)c4)cc3C(=O)N2C)O1	5	·	·	·
O=C(CN1CCOCC1)N[C@@H]1CC[C@@H](CCn2cc(C3CCCC3)nn2)O[C@H]1CO	1	·	·	·
SMILES	FN deposition inh	A3G deaminase	ABHD5-PLIN5 inh	A3A deaminase
O=C1c2ccccc2-c2onc3ccc(NCc4ccco4)c1c23	·	-70	22*	-59
COc1ccc(S(=O)(=O)Nc2ccc3c(c2)[C@@H]2C[C@@H](CC(=O)O)O[C@@H](CO)[C@@H]2O3)cc1	-5	·	·	·
Cc1ccc(C(CCN(Cc2ccccc2)C(=O)c2ccco2)c2ccco2)cc1 (configuration not stated)	-3	-6	29*	-1
C=C(CN(C)C)C(=O)c1cc(C)ccc1C	-5	·	67*	·
COc1ccc(/C=C/C(=O)c2ccc([N+](=O)[O-])o2)cc1OC	35*	-3	·	-2
COc1cc(/C=C/C(=O)CC(=O)/C=C/c2ccc(O)c(OC)c2)ccc1O	3	-4	32*	1
CCOc1cccc2sc(N(CCN(C)C)C(=O)c3cc4ccccc4cc3OC)nc12	14	-6	23*	-5
Cc1nc(CNC(=O)C2CCC(=O)N(CCc3ccc(Cl)cc3)C2)sc1C (configuration not stated)	-4	-5	6	-4
Cc1cc(N2C(=O)C=CC2=O)c([N+](=O)[O-])cc1C	·	31	33*	1
N#C[C@@H]1[C@H](c2ccccc2C2=CCCCC2)[C@H](CO)N1C(=O)Nc1ccccc1F	6	·	·	·
COc1ccccc1/C=C/C(=O)NNC(=O)c1cc(C)oc1C	-1	14	4	2
Cc1noc(C)c1NC(=O)N(C)C[C@H]1OCc2ccccc2-c2ccccc2C(=O)N([C@@H](C)CO)C[C@@H]1C	-12	·	·	·
C#CCOCCOCCOCCNc1nc(N2CCN(C(=O)CCCCCCCCCCNC(=O)[C@@H](CCSC)n3cc(CCO)nn3)CC2)nc(N2CCN(C(=O)CCCCCCCCCCNC(=O)[C@H](CCC(=O)O)n3cc(CCCCCN)nn3)CC2)n1	·	-1	41*	2
Cc1ccc2nc(SCC(=O)O)nc(C)c2c1	3	10	22*	-5
CC1=CC(C)(C)Nc2ccc(C)cc21	-4	-7	-2	-4
CCN1CCN(Cc2ccc(NC(=O)c3ccc(C)c(NC(=O)c4cncc(-c5cccs5)c4)c3)cc2C(F)(F)F)CC1	·	·	26*	·
Cc1ccc(C(O)c2ncc(-c3cccc4ccccc34)[nH]2)cc1F (configuration not stated)	30*	·	-16	·
Cc1ccc(-c2nnn(CC(=O)O)n2)cc1	4	-1	0	2
C[C@@H]1CCCCO[C@H](CN(C)C(=O)Cc2ccccc2)[C@H](C)CN([C@@H](C)CO)C(=O)c2cc(NS(C)(=O)=O)ccc2O1	8	·	·	·
N#Cc1ccc(-c2cccc(-c3nc(C(=O)O)cc4c3[C@@H](CCO)N(CC3CCOCC3)C4)c2)cc1	8	·	·	·
C[C@H]1CN([C@@H](C)CO)C(=O)c2cc(-c3ccccc3)cnc2O[C@@H]1CN(C)C(=O)c1cccc(F)c1	38*	·	·	·
COc1ccccc1CC(=O)OC(C)C(=O)Nc1ccc(S(=O)(=O)N2CCCCC2)cc1 (configuration not stated)	46*	-6	0	-1
CCN(CC)CCn1c2ccccc2c2nc3ccccc3nc21	0	3	1	7
CC(C)C(=O)N1CCN(c2ccc(NC(=O)c3ccc([N+](=O)[O-])o3)cc2Cl)CC1	37*	·	-4	·
C#CCOCCOCCOCCNc1nc(N2CCN(C(=O)CCCCCCCCCCNC(=O)[C@@H](CCSC)n3cc(CCO)nn3)CC2)nc(N2CCN(C(=O)CCCCCCCCCCNC(=O)[C@H](CCCN=C(N)N)n3cc(C[C@@H](C)CC)nn3)CC2)n1	·	-5	64*	-4
O=C(CSc1nc2ccccc2c(=O)n1-c1ccccc1F)Nc1ccc2c(c1)CCC2	31*	-4	-2	-6
COc1ccc(CS(=O)(=O)/C(Cl)=C(/Cl)C(=O)Nc2ccc(OC)nc2)cc1	·	1	41*	0
CC1=C(C)/C(=N\OS(=O)(=O)c2ccccc2)C=CC1=O	·	-3	62*	-1
Cc1ccsc1/C=N/n1c(-c2cccnc2)n[nH]c1=S	17	40	1	-7
N#C[C@H]1[C@H](c2ccccc2C2=CCCCC2)[C@@H](CO)N1S(=O)(=O)c1ccccc1	67*	·	·	·
